Assay results as given in ChEMBL document CHEMBL1629504, “Synthesis, antitrichinnellosis and antiprotozoal activity of some novel thieno[2,3-d]pyrimidin-4(3H)-ones containing benzimidazole ring” (2010).
Activity calls are given as the source filed them. The rule behind the calls is not given here.

Tests used:
[1] = tested on: Giardia muris; experiment: Antiprotozoal activity against Giardia muris infected in white mouse assessed as presence of cysts in mouse faeces at 0.5 ug/ml, po after 5 days by microscopy; type: functional, organism-based; details: Feces
Procedure, shortened: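 Infected white mice (five per group) dosed p.o. once daily by thin metal oesophageal probe, 0.5 µg/ml pro die as 0.5 ml DMSO solution, for 5 days; untreated and DMSO-only control groups. After the course, faeces stained with Lugol's solution and examined microscopically for cysts.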

[2] = tested on: Trichinella spiralis; experiment: Antitrichinellosis activity against Trichinella spiralis assessed as parasites viability at 5 ug/ml after 48 hrs by stereomicroscopy; type: functional
Procedure, shortened: (§1)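 Encapsulated larvae, 100 per 1 ml physiological solution (Campbell's method), exposed to compound dissolved in DMSO at 5 µg/ml; incubated in a humid thermostatted chamber at 37 °C. Larval vitality checked by stereomicroscopy at 24 and 48 h.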

[3] = tested on: Trichinella spiralis; experiment: Antitrichinellosis activity against Trichinella spiralis assessed as parasites viability at 5 ug/ml after 24 hrs by stereomicroscopy; type: functional; procedure, shortened: as §1
[4] = tested on: Paramecium caudatum; experiment: Antiprotozoal activity against Paramecium caudatum assessed as parasites viability at 1 ug/ml after 15-20 mins by stereomicroscopy; type: functional
Procedure, shortened: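 Paramecia from dry-hay maceration culture; 2–3 drops of culture added to a drop of compound in DMSO (1 µg/ml) in a Petri dish. Motility and cell integrity followed stereomicroscopically over minutes after addition.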

Structure (SMILES)	Activity [1]	Efficacy [2]	Efficacy [3]	Activity [4]
CCOC(=O)c1sc2nc(CCSc3nc4cc(Cl)ccc4[nH]3)[nH]c(=O)c2c1C	Active	5.09%	0%	Active
CCOC(=O)c1sc2nc(CCSc3nc4cc([N+](=O)[O-])ccc4[nH]3)[nH]c(=O)c2c1C	Active	80.05%	50%	Active
O=c1[nH]c(CCn2cnc3cc([N+](=O)[O-])ccc32)nc2sc3c(c12)CCCC3	Active	95.05%	95.05%	Active
CCCSc1ccc2[nH]c(NC(=O)OC)nc2c1 [ALBENDAZOLE]	–	14.8%	10.6%	–
CCOC(=O)c1sc2nc(CCn3cnc4ccccc43)[nH]c(=O)c2c1C	Active	85.3%	79.8%	Active
CCOC(=O)c1sc2nc(CCSc3nc4ccccc4n3CC)[nH]c(=O)c2c1C	Active	59.75%	39.07%	Active
CCCn1c(SCCc2nc3sc4c(c3c(=O)[nH]2)CCCC4)nc2ccccc21	Active	90.05%	84.8%	Active
Cn1c(SCCc2nc3sc4c(c3c(=O)[nH]2)CCCC4)nc2ccccc21	Active	89.9%	40.05%	Active
O=c1[nH]c(CCSc2nc3ccccc3n2[N+](=O)[O-])nc2sc3c(c12)CCCC3	Active	90.1%	90.1%	Active
